Source: ChEMBL document CHEMBL4364323, “Synthesis and biological evaluation of moxifloxacin-acetyl-1,2,3-1H-triazole-methylene-isatin hybrids as potential anti-tubercular agents against both drug-susceptible and drug-resistant Mycobacterium tuberculosis strains” (Eur J Med Chem, 2019)
≈ marks a conversion by molar mass, not a printed value.

Key:
[1] = tested on: Mycobacterium tuberculosis; assay: Antimycobacterial activity against Mycobacterium tuberculosis H37Rv incubated for 7 days by rapid direct susceptibility test; format: functional; conditions: 168 h
Procedure, shortened: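 Two-fold compound dilutions were mixed with MTB suspension containing 4×10 -3 mg cells per well and incubated at 37 °C in a wet box. MIC was read from the quantity and state of cells in each well under a continuous visual high-magnification system and was re-determined 7 days later.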

[2] = Cytotoxicity against African green monkey Vero cells incubated for 72 hrs by MTT assay; format: cell-based; conditions: chlorocebus sabaeus
Procedure, shortened: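 Compounds were dissolved in DMSO and tested at 128 to 4 μg/mL. VERO cells were grown in MEM with Earle's salts plus 10% FBS at 37 °C, 5% CO2, seeded at 1×10^4 cells/well and allowed to recover 24 h. Cells were then exposed to compound or drug-free medium for 72 h. Viability was read by MTT, and CC50 was calculated by Bliss analysis.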

[3] = Selectivity index, ratio of CC50 for African green monkey Vero cells to MIC for Mycobacterium tuberculosis H37Rv; format: toxicity; conditions: read-out: Selectivity Index
[4] = biological target: DNA gyrase subunit A/DNA gyrase subunit B (Mycobacterium tuberculosis (strain ATCC 25618 / H37Rv), UniProt P9WG45+P9WG47); assay: Inhibition of Mycobacterium tuberculosis DNA gyrase; format: protein-complex assay
[5] = Cmax in SPF ICR mouse at 100 mg/kg, sc; format: ADME, organism-based; set-up: dose 100 mg/kg, route subcutaneous; conditions: in vivo
Procedure, shortened: (§1)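 Female SPF ICR mice (20-25 g) dosed once at 100 mg/kg by subcutaneous injection. Plasma concentration-time data were collected. Cmax, Tmax, t1/2 and AUC0-inf were taken directly from the experimental data.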

[6] = Tmax in SPF ICR mouse at 100 mg/kg, sc; format: ADME, organism-based; conditions: in vivo; procedure, shortened: as §1
[7] = AUC (0 to infinity) in SPF ICR mouse at 100 mg/kg, sc; format: ADME, organism-based; set-up: dose 100 mg/kg, route subcutaneous, time infinity; conditions: in vivo; procedure, shortened: as §1
[8] = Half life in SPF ICR mouse at 100 mg/kg, sc; format: ADME, organism-based; conditions: in vivo
[9] = tested on: CHO; assay: Cytotoxicity against CHO cells assessed as slight change in cell viability at 128 to 4 ug/ml; format: cell-based, Cricetulus griseus; conditions: chinese hamster

Sequence of DNA gyrase subunit A/DNA gyrase subunit B (P9WG45 whole entry): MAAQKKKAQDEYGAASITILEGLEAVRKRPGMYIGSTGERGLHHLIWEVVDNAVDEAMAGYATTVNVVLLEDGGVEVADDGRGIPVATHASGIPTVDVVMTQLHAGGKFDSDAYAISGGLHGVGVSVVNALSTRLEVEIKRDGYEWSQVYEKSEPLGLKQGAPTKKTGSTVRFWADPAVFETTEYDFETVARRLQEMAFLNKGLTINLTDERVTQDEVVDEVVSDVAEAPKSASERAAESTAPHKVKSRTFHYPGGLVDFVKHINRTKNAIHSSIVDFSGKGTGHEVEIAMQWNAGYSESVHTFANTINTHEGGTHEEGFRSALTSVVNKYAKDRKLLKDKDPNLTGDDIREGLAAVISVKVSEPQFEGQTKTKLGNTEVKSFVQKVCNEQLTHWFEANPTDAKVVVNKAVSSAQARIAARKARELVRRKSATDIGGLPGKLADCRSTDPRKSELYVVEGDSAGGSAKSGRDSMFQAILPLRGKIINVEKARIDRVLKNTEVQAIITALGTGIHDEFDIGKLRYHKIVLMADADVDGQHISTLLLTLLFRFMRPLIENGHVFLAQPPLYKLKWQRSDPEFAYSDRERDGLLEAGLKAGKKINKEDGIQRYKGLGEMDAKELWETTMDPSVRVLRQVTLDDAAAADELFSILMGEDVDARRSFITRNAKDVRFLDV
Sequence of DNA gyrase subunit A/DNA gyrase subunit B (P9WG47 whole entry): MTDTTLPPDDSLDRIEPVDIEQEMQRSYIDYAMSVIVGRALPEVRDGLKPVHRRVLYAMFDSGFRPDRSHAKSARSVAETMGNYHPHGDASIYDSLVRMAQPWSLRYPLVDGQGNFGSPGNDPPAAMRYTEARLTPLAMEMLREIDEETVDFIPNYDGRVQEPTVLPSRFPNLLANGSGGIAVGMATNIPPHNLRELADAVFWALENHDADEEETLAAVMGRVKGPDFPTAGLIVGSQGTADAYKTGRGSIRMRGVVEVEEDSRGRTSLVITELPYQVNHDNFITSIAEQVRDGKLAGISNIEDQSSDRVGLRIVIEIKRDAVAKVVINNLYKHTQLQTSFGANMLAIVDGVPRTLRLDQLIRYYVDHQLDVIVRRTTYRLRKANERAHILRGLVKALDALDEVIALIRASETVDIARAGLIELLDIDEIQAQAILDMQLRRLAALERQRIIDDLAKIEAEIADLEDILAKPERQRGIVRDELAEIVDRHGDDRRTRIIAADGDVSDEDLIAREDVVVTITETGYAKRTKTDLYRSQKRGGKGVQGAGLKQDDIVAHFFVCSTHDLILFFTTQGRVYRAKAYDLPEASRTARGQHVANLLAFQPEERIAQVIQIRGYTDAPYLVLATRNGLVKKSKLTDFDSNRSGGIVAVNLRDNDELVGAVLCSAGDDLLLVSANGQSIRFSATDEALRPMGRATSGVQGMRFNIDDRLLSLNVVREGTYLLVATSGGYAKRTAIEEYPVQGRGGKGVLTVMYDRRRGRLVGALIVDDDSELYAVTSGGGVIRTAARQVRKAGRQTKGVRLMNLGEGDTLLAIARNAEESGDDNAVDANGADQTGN

Compound: COc1c(N2C[C@H]3CCCN(C(=O)Cn4cc(CN5C(=O)/C(=N/NC(N)=S)c6cccc(F)c65)nn4)[C@H]3C2)c(F)cc2c(=O)c(C(=O)O)cn(C3CC3)c12
- MIC [1]: 8 µg/mL (≈ 10.5 µM)
- CC50 at 72 h [2]: 8 µg/mL (≈ 10.5 µM)
- selectivity ratio [3]: 1

Compound: COc1c(N2C[C@H]3CCCN(C(=O)Cn4cc(CN5C(=O)/C(=N/O)c6ccccc65)nn4)[C@H]3C2)c(F)cc2c(=O)c(C(=O)O)cn(C3CC3)c12
- MIC [1]: 1 µg/mL (≈ 1.46 µM)
- CC50 at 72 h [2]: 32 µg/mL (≈ 46.7 µM)
- selectivity ratio [3]: 32

Compound: COc1c(N2C[C@H]3CCCN(C(=O)Cn4cc(CN5C(=O)C(=O)c6ccccc65)nn4)[C@H]3C2)c(F)cc2c(=O)c(C(=O)O)cn(C3CC3)c12
- MIC [1]: 0.25 µg/mL (≈ 0.373 µM)
- CC50 at 72 h [2]: 32 µg/mL (≈ 47.8 µM)
- selectivity ratio [3]: 128
- IC50 [4]: 5.97 µM

Compound: COc1c(N2CCNC(C)C2)c(F)cc2c(=O)c(C(=O)O)cn(C3CC3)c12 (centres undefined) [GATIFLOXACIN]
- MIC [1]: 0.5 µg/mL (≈ 1.33 µM)
- CC50 at 72 h [2]: 64 µg/mL (≈ 170 µM)
- selectivity ratio [3]: 128
- IC50 [4]: 13.3 µM

Compound: CO/N=C1/C(=O)N(Cc2cn(CC(=O)N3CCC[C@@H]4CN(c5c(F)cc6c(=O)c(C(=O)O)cn(C7CC7)c6c5OC)C[C@@H]43)nn2)c2ccc(F)cc21
- MIC [1]: 1 µg/mL (≈ 1.4 µM)
- CC50 at 72 h [2]: 32 µg/mL (≈ 44.6 µM)
- selectivity ratio [3]: 32

Compound: COc1c(N2C[C@H]3CCCN(C(=O)Cn4cc(CN5C(=O)C(=O)c6cccc(F)c65)nn4)[C@H]3C2)c(F)cc2c(=O)c(C(=O)O)cn(C3CC3)c12
- MIC [1]: 8 µg/mL (≈ 11.6 µM)
- CC50 at 72 h [2]: 32 µg/mL (≈ 46.5 µM)
- selectivity ratio [3]: 4

Compound: COc1c(N2C[C@H]3CCCN(C(=O)Cn4cc(CN5C(=O)/C(=N/O)c6cccc(F)c65)nn4)[C@H]3C2)c(F)cc2c(=O)c(C(=O)O)cn(C3CC3)c12
- MIC [1]: 16 µg/mL (≈ 22.8 µM)
- CC50 at 72 h [2]: 16 µg/mL (≈ 22.8 µM)
- selectivity ratio [3]: 1

Compound: CO/N=C1/C(=O)N(Cc2cn(CC(=O)N3CCC[C@@H]4CN(c5c(F)cc6c(=O)c(C(=O)O)cn(C7CC7)c6c5OC)C[C@@H]43)nn2)c2ccc(C)cc21
- MIC [1]: 4 µg/mL (≈ 5.61 µM)
- CC50 at 72 h [2]: 64 µg/mL (≈ 89.8 µM)
- selectivity ratio [3]: 16

Compound: COc1c(N2C[C@H]3CCCN(C(=O)Cn4cc(CN5C(=O)C(=O)c6cc(F)ccc65)nn4)[C@H]3C2)c(F)cc2c(=O)c(C(=O)O)cn(C3CC3)c12
- MIC [1]: 1 µg/mL (≈ 1.45 µM)
- CC50 at 72 h [2]: 16 µg/mL (≈ 23.3 µM)
- selectivity ratio [3]: 16

Compound: COc1c(N2C[C@@H]3CCCN[C@@H]3C2)c(F)cc2c(=O)c(C(=O)O)cn(C3CC3)c12 [MOXIFLOXACIN]
- MIC [1]: 0.12 µg/mL (≈ 0.299 µM)
- Cmax [5]: 10800 ng/mL
- Tmax [6]: 27 min
- AUC(0-inf) [7]: 19200 ng·h/mL

Compound: COc1c(N2C[C@H]3CCCN(C(=O)Cn4cc(CN5C(=O)C(=O)c6cc(C)ccc65)nn4)[C@H]3C2)c(F)cc2c(=O)c(C(=O)O)cn(C3CC3)c12
- MIC [1]: 2 µg/mL (≈ 2.93 µM)
- CC50 at 72 h [2]: 64 µg/mL (≈ 93.6 µM)
- selectivity ratio [3]: 32

Compound: CO/N=C1/C(=O)N(Cc2cn(CC(=O)N3CCC[C@@H]4CN(c5c(F)cc6c(=O)c(C(=O)O)cn(C7CC7)c6c5OC)C[C@@H]43)nn2)c2ccccc21
- MIC [1]: 0.5 µg/mL (≈ 0.716 µM)
- CC50 at 72 h [2]: 128 µg/mL (≈ 183 µM)
- selectivity ratio [3]: 256
- IC50 [4]: 8.59 µM
- Cmax [5]: 3250 ng/mL
- half-life [8]: 186 min
- Tmax [6]: 39 min
- AUC(0-inf) [7]: 6440 ng·h/mL
- Activity [9]: Toxic

Compound: COc1c(N2C[C@H]3CCCN(C(=O)Cn4cc(CN5C(=O)/C(=N/NC(N)=S)c6cc(F)ccc65)nn4)[C@H]3C2)c(F)cc2c(=O)c(C(=O)O)cn(C3CC3)c12
- MIC [1]: 0.25 µg/mL (≈ 0.329 µM)
- CC50 at 72 h [2]: 8 µg/mL (≈ 10.5 µM)
- selectivity ratio [3]: 32
- IC50 [4]: 10.5 µM

Compound: NNC(=O)c1ccncc1 [ISONIAZID]
- MIC [1]: 0.12 µg/mL (≈ 0.875 µM)
- selectivity ratio [3]: 1024

Compound: COc1c(N2C[C@H]3CCCN(C(=O)Cn4cc(CN5C(=O)/C(=N/NC(N)=S)c6ccccc65)nn4)[C@H]3C2)c(F)cc2c(=O)c(C(=O)O)cn(C3CC3)c12
- MIC [1]: 0.12 µg/mL (≈ 0.162 µM)
- CC50 at 72 h [2]: 16 µg/mL (≈ 21.5 µM)
- selectivity ratio [3]: 128
- IC50 [4]: 6.73 µM
- Cmax [5]: 1400 ng/mL
- half-life [8]: 258 min
- Tmax [6]: 52 min
- AUC(0-inf) [7]: 3270 ng·h/mL
- Activity [9]: Toxic

Compound: CO/N=C1/C(=O)N(Cc2cn(CC(=O)N3CCC[C@@H]4CN(c5c(F)cc6c(=O)c(C(=O)O)cn(C7CC7)c6c5OC)C[C@@H]43)nn2)c2c(F)cccc21
- MIC [1]: 16 µg/mL (≈ 22.3 µM)
- CC50 at 72 h [2]: 16 µg/mL (≈ 22.3 µM)
- selectivity ratio [3]: 1

Compound: CO[C@H]1/C=C/O[C@@]2(C)Oc3c(C)c(O)c4c(O)c(c(/C=N/N5CCN(C)CC5)c(O)c4c3C2=O)NC(=O)/C(C)=C\C=C\[C@H](C)[C@H](O)[C@@H](C)[C@@H](O)[C@@H](C)[C@H](OC(C)=O)[C@@H]1C [RIFAMPIN]
- MIC [1]: 0.06 µg/mL (≈ 0.0729 µM)
- CC50 at 72 h [2]: > 128 µg/mL
- selectivity ratio [3]: > 512

Compound: COc1c(N2C[C@H]3CCCN(C(=O)Cn4cc(CN5C(=O)/C(=N/O)c6cc(F)ccc65)nn4)[C@H]3C2)c(F)cc2c(=O)c(C(=O)O)cn(C3CC3)c12
- MIC [1]: 2 µg/mL (≈ 2.85 µM)
- CC50 at 72 h [2]: 16 µg/mL (≈ 22.8 µM)
- selectivity ratio [3]: 8
